Legend:
Mus musculus [1] = assay: Biodistribution was measured in mice heart 60 minutes after intravenous injection of [125I]-labeled styrylbenzene.; format: ADME, organism-based; details: in vivo, 1 h
Procedure, shortened: (§1)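 ICR mice (2-3 months old, 20-30 g) under ether anesthesia received 5-10 µCi ¹²⁵I tracer in 0.15 mL saline by tail-vein injection. Animals were killed by cardiac excision at set times post-injection. Organs were removed, weighed and γ-counted. Values are % dose per organ against diluted injectate aliquots, taking blood and muscle as 7% and 40% of body weight. Mean of 3-4 mice ± SD.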

Mus musculus [2] = assay: Biodistribution was measured in mice skin 24 hours after intravenous injection of [125I]-labeled styrylbenzene.; format: ADME, organism-based, Zone of skin; details: in vivo; procedure, shortened: as §1
Mus musculus [3] = assay: Biodistribution was measured in mice kidney 24 hours after intravenous injection of [125I]-labeled styrylbenzene.; format: ADME, organism-based; details: in vivo; procedure, shortened: as §1
Mus musculus [4] = assay: Biodistribution was measured in mice lung 24 hours after intravenous injection of [125I]-labeled styrylbenzene.; format: ADME, organism-based; details: in vivo, in the assay text read “thioflavin” for “styrylbenzene”; procedure, shortened: as §1
Mus musculus [5] = assay: Biodistribution was measured in mice lung 2 minutes after intravenous injection of [125I]-labeled styrylbenzene.; format: ADME, organism-based; details: in vivo; procedure, shortened: as §1
Mus musculus [6] = assay: Biodistribution was measured in mice brain 2 minutes after intravenous injection of [125I]-labeled styrylbenzene; format: ADME, organism-based; details: in vivo, in the assay text read “thioflavin” for “styrylbenzene”; procedure, shortened: as §1
Mus musculus [7] = assay: Biodistribution was measured in mice blood 60 minutes after intravenous injection of [125I]-labeled styrylbenzene.; format: ADME, organism-based; details: in vivo, 1 h; procedure, shortened: as §1
Mus musculus [8] = assay: Biodistribution was measured in mice kidney 30 minutes after intravenous injection of [125I]-labeled styrylbenzene.; format: ADME, organism-based; details: in vivo, 0.5 h; procedure, shortened: as §1
Mus musculus [9] = assay: Biodistribution was measured in mice blood 2 minutes after intravenous injection of [125I]-labeled styrylbenzene.; format: ADME, organism-based; details: in vivo; procedure, shortened: as §1
Mus musculus [10] = assay: Biodistribution was measured in mice heart 30 minutes after intravenous injection of [125I]-labeled styrylbenzene.; format: ADME, organism-based; details: in vivo, 0.5 h; procedure, shortened: as §1
Mus musculus [11] = assay: Biodistribution was measured in mice spleen 24 hours after intravenous injection of [125I]-labeled styrylbenzene.; format: ADME, organism-based; details: in vivo
Mus musculus [12] = assay: Biodistribution was measured in mice skin 60 minutes after intravenous injection of [125I]-labeled styrylbenzene.; format: ADME, organism-based, Zone of skin; details: in vivo, 1 h; procedure, shortened: as §1
Mus musculus [13] = assay: Biodistribution was measured in mice spleen 6 hours after intravenous injection of [125I]-labeled thioflavin.; details: in vivo
Mus musculus [14] = assay: Biodistribution was measured in mice spleen 2 minutes after intravenous injection of [125I]-labeled styrylbenzene.; format: ADME, organism-based; details: in vivo; procedure, shortened: as §1
Mus musculus [15] = assay: Biodistribution was measured in mice brain 24 hours after intravenous injection of [125I]-labeled styrylbenzene; format: ADME, organism-based; details: in vivo, in the assay text read “thioflavin” for “styrylbenzene”; procedure, shortened: as §1
Mus musculus [16] = assay: Biodistribution was measured in mice blood 6 hours after intravenous injection of [125I]-labeled styrylbenzene.; format: ADME, organism-based; details: in vivo; procedure, shortened: as §1
Mus musculus [17] = assay: Biodistribution was measured in mice muscle 6 hours after intravenous injection of [125I]-labeled styrylbenzene.; format: ADME, organism-based, Muscle tissue; details: in vivo; procedure, shortened: as §1
Mus musculus [18] = assay: Biodistribution was measured in mice lung 60 minutes after intravenous injection of [125I]-labeled styrylbenzene.; format: ADME, organism-based; details: in vivo, 1 h; procedure, shortened: as §1
Mus musculus [19] = assay: Biodistribution was measured in mice liver 30 minutes after intravenous injection of [125I]-labeled styrylbenzene.; format: ADME, organism-based; details: in vivo, 0.5 h; procedure, shortened: as §1
Mus musculus [20] = assay: Biodistribution was measured in mice muscle 30 minutes after intravenous injection of [125I]-labeled styrylbenzene.; format: ADME, organism-based, Muscle tissue; details: in vivo, 0.5 h; procedure, shortened: as §1
Mus musculus [21] = assay: Biodistribution was measured in mice heart 2 minutes after intravenous injection of [125I]-labeled styrylbenzene.; format: ADME, organism-based; details: in vivo; procedure, shortened: as §1
Mus musculus [22] = assay: Biodistribution was measured in mice kidney 60 minutes after intravenous injection of [125I]-labeled styrylbenzene.; format: ADME, organism-based; details: in vivo, 1 h; procedure, shortened: as §1
Mus musculus [23] = assay: Biodistribution was measured in mice skin 30 minutes after intravenous injection of [125I]-labeled styrylbenzene.; format: ADME, organism-based, Zone of skin; details: in vivo, 0.5 h; procedure, shortened: as §1
Mus musculus [24] = assay: Biodistribution was measured in mice liver 24 hours after intravenous injection of [125I]-labeled styrylbenzene.; format: ADME, organism-based; details: in vivo; procedure, shortened: as §1
Mus musculus [25] = assay: Biodistribution was measured in mice blood 24 hours after intravenous injection of [125I]-labeled styrylbenzene.; format: ADME, organism-based; details: in vivo; procedure, shortened: as §1
Mus musculus [26] = assay: Biodistribution was measured in mice brain 60 minutes after intravenous injection of [125I]-labeled styrylbenzene; format: ADME, organism-based; details: in vivo, 1 h; procedure, shortened: as §1
Mus musculus [27] = assay: Biodistribution was measured in mice muscle 2 minutes after intravenous injection of [125I]-labeled styrylbenzene.; format: ADME, organism-based, Muscle tissue; details: in vivo, in the assay text read “thioflavin” for “styrylbenzene”; procedure, shortened: as §1
Mus musculus [28] = assay: Biodistribution was measured in mice spleen 60 minutes after intravenous injection of [125I]-labeled styrylbenzene.; format: ADME, organism-based; details: in vivo, 1 h
Procedure, shortened: (§2)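 ICR mice (2-3 months old, 20-30 g) under ether anesthesia; 0.15 mL saline containing 5-10 µCi ¹²⁵I tracer injected into tail vein. Sacrifice by cardiac excision at set times; organs removed, weighed, γ-counted. Expressed as % dose per organ versus diluted aliquots of injectate. Mean of three or four mice ± SD.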

Mus musculus [29] = assay: Biodistribution was measured in mice skin 2 minutes after intravenous injection of [125I]-labeled styrylbenzene.; format: ADME, organism-based, Zone of skin; details: in vivo; procedure, shortened: as §1
Mus musculus [30] = assay: Biodistribution was measured in mice kidney 6 hours after intravenous injection of [125I]-labeled styrylbenzene.; format: ADME, organism-based; details: in vivo; procedure, shortened: as §1
Mus musculus [31] = assay: Biodistribution was measured in mice kidney 2 minutes after intravenous injection of [125I]-labeled styrylbenzene.; format: ADME, organism-based; details: in vivo; procedure, shortened: as §1
Mus musculus [32] = assay: Biodistribution was measured in mice muscle 24 hourss after intravenous injection of [125I]-labeled styrylbenzene.; format: ADME, organism-based, Muscle tissue; details: in vivo; procedure, shortened: as §1
Mus musculus [33] = assay: Biodistribution was measured in mice blood 30 minutes after intravenous injection of [125I]-labeled styrylbenzene.; format: ADME, organism-based; details: in vivo, 0.5 h; procedure, shortened: as §1
Mus musculus [34] = assay: Biodistribution was measured in mice muscle 60 minutes after intravenous injection of [125I]-labeled styrylbenzene.; format: ADME, organism-based, Muscle tissue; details: in vivo, 1 h; procedure, shortened: as §1
Mus musculus [35] = assay: Biodistribution was measured in mice skin 6 hours after intravenous injection of [125I]-labeled styrylbenzene.; format: ADME, organism-based, Zone of skin; details: in vivo; procedure, shortened: as §1
Mus musculus [36] = assay: Biodistribution was measured in mice lung 6 hours after intravenous injection of [125I]-labeled styrylbenzene.; format: ADME, organism-based; details: in vivo, in the assay text read “thioflavin” for “styrylbenzene”; procedure, shortened: as §1
Mus musculus [37] = assay: Biodistribution was measured in mice liver 60 minutes after intravenous injection of [125I]-labeled styrylbenzene.; format: ADME, organism-based; details: in vivo, 1 h; procedure, shortened: as §1
Mus musculus [38] = assay: Biodistribution was measured in mice liver 6 hours after intravenous injection of [125I]-labeled styrylbenzene.; format: ADME, organism-based; details: in vivo, in the assay text read “thioflavin” for “styrylbenzene”; procedure, shortened: as §1
Mus musculus [39] = assay: Biodistribution was measured in mice heart 24 hours after intravenous injection of [125I]-labeled styrylbenzene.; format: ADME, organism-based; details: in vivo; procedure, shortened: as §1
[40] = target: Amyloid-beta precursor protein (Homo sapiens, UniProt P05067); assay: Inhibition constant for aggregates of amyloid beta compared to [125I]IMSB
Chain of Amyloid-beta precursor protein (P05067 whole entry): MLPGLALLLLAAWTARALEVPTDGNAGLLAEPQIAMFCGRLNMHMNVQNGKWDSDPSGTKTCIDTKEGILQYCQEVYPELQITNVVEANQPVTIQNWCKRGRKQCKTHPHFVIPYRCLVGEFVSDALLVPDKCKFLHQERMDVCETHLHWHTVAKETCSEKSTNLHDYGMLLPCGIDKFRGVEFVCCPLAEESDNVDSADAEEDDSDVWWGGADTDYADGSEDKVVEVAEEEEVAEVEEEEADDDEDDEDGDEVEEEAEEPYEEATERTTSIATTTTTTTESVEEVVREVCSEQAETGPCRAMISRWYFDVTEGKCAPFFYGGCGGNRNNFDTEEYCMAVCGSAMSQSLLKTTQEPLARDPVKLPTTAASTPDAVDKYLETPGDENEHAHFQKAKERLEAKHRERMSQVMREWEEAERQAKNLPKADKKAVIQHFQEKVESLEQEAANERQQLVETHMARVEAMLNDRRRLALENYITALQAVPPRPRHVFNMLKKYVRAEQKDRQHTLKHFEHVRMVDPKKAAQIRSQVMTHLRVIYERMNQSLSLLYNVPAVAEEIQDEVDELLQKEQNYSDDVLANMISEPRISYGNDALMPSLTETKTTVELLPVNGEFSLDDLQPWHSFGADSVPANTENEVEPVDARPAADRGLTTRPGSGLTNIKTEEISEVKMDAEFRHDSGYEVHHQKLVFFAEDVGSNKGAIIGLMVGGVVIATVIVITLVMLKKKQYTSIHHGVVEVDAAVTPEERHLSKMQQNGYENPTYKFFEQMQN
Procedure, shortened: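 Aβ(1-40) or Aβ(1-42) aggregated at 0.5 or 0.25 mg/mL respectively in pH 7.4 buffer (10 mM sodium phosphate, 1 mM EDTA), 37 °C, 36-42 h with shaking. Competition against ¹²⁵I radioligand with fibrils 10-50 nM (final), 10% EtOH, 1 mL. Incubation 3 h room temperature. Bound ligand collected by GF/B filtration, γ-counted. Ki by nonlinear regression. Mean ± SEM, three experiments in duplicate.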

Mus musculus [41] = assay: Biodistribution was measured in mice spleen 30 minutes after intravenous injection of [125I]-labeled styrylbenzene.; format: ADME, organism-based; details: in vivo, 0.5 h; procedure, shortened: as §2
Mus musculus [42] = assay: Biodistribution was measured in mice liver 2 minutes after intravenous injection of [125I]-labeled styrylbenzene.; format: ADME, organism-based; details: in vivo; procedure, shortened: as §1
Mus musculus [43] = assay: Biodistribution was measured in mice lung 30 minutes after intravenous injection of [125I]-labeled styrylbenzene.; format: ADME, organism-based; details: in vivo, 0.5 h; procedure, shortened: as §1
Mus musculus [44] = assay: Biodistribution was measured in mice brain 6 hours after intravenous injection of [125I]-labeled styrylbenzene; format: ADME, organism-based; details: in vivo; procedure, shortened: as §1
Mus musculus [45] = assay: Biodistribution was measured in mice brain 30 minutes after intravenous injection of [125I]-labeled styrylbenzene; format: ADME, organism-based; details: in vivo, 0.5 h; procedure, shortened: as §1
Mus musculus [46] = assay: Biodistribution was measured in mice heart 6 hours after intravenous injection of [125I]-labeled styrylbenzene.; format: ADME, organism-based; details: in vivo; procedure, shortened: as §1

`CN(C)c1ccc(-c2nc3ccc(I)cc3s2)cc1` was tested, and the Dose/organ (Mus musculus [1]) was 0.17%, the Dose/organ (Mus musculus [2]) was 0.2% and the Dose/organ (Mus musculus [3]) was 0.06%. For the same compound, the Dose/organ (Mus musculus [4]) was 0.03%, the Dose/organ (Mus musculus [5]) was 5.91% and the Dose/organ (Mus musculus [6]) was 0.6%. The Dose/organ (Mus musculus [7]) was 3.79%, the Dose/organ (Mus musculus [8]) was 2.24% and the Dose/organ (Mus musculus [9]) was 15.74%. It also gave a Dose/organ (Mus musculus [10]) of 0.2%, a Dose/organ (Mus musculus [11]) of 0.01% and a Dose/organ (Mus musculus [12]) of 12.8%. It also gave a Dose/organ (Mus musculus [13]) of 0.04%, a Dose/organ (Mus musculus [14]) of 0.59% and a Dose/organ (Mus musculus [15]) of 0.04%. The Dose/organ (Mus musculus [16]) was 1.44%, the Dose/organ (Mus musculus [17]) was 2.93% and the Dose/organ (Mus musculus [18]) was 0.78%. It also gave a Dose/organ (Mus musculus [19]) of 10.93%, a Dose/organ (Mus musculus [20]) of 12.89% and a Dose/organ (Mus musculus [21]) of 1.79%. The Dose/organ (Mus musculus [22]) was 2.23%, the Dose/organ (Mus musculus [23]) was 7.4% and the Dose/organ (Mus musculus [24]) was 0.3%. For the same compound, the Dose/organ (Mus musculus [25]) was 0.29%, the Dose/organ (Mus musculus [26]) was 1.57% and the Dose/organ (Mus musculus [27]) was 17.81%. For the same compound, the Dose/organ (Mus musculus [28]) was 0.17%, the Dose/organ (Mus musculus [29]) was 3.2% and the Dose/organ (Mus musculus [30]) was 0.54%. For the same compound, the Dose/organ (Mus musculus [31]) was 5.42%, the Dose/organ (Mus musculus [32]) was 0.33% and the Dose/organ (Mus musculus [33]) was 3.26%. The Dose/organ (Mus musculus [34]) was 12.81%, the Dose/organ (Mus musculus [35]) was 3.8% and the Dose/organ (Mus musculus [36]) was 0.21%. The Dose/organ (Mus musculus [37]) was 9.21%, the Dose/organ (Mus musculus [38]) was 1.52% and the Dose/organ (Mus musculus [39]) was 0.01%. The Ki [40] was over 5 µM, the Dose/organ (Mus musculus [41]) was 0.2% and the Dose/organ (Mus musculus [42]) was 31.62%. For the same compound, the Dose/organ (Mus musculus [43]) was 0.72%, the Dose/organ (Mus musculus [44]) was 0.65% and the Dose/organ (Mus musculus [45]) was 0.9%. For the same compound, the Dose/organ (Mus musculus [46]) was 0.05%.

From ChEMBL document CHEMBL1134439, “Radioiodinated styrylbenzenes and thioflavins as probes for amyloid aggregates” (J Med Chem, 2001)
